Legend:
Cavia porcellus [1] = assay: Effective dose in vivo for cardiac refractoriness (ERP) using paced guinea pig model; assay type: functional
In short: (§1)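 Guinea pig paced in vivo model. Hemodynamics recorded in normal sinus rhythm; ERP measured during brief pacing at baseline and 10 min after dosing. Bolus of 1 mL/kg via left ventricular catheter for doses <10 mg/kg; higher doses infused over 1 min. Cumulative dosing every 15 min up to the maximally tolerated dose (dP/dt reduced >50%). ED20 (ERP +20 ms) and dP/dt20 (20% drop in LV pressure-rise rate) derived by linear regression of individual dose-response curves.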

Cavia porcellus [2] = assay: In vivo index of cardiac contractility using paced guinea pig model; assay type: functional; in short: as §1
[3] = biological target: Sodium channel protein type 5 subunit alpha (cardiac sodium channel) (Rattus norvegicus, UniProt P15389); assay: in vitro; conditions: sodium channel from cardiac myocytes, probe [3H]batrachotoxin ([3H]BTX)
Canis familiaris = assay: Minimal effective dose that resulted in significant reduction in PVC frequency in conscious dogs by po administration after 24 hours of coronary artery ligation; assay type: functional; conditions: Canis lupus familiaris, read-out: MED
In short: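 Dogs (8.0–19.1 kg) underwent LAD occlusion under halothane anesthesia with Holter electrodes. 24 h after occlusion, animals with PVCs exceeding 50% of heart rate were dosed orally by gavage with agent in water (n = 4 per group). Holter recorded 1 h before and 12–24 h after dosing.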

Cavia porcellus [4] = assay: Minimal effective dose that resulted in significant delay in the onset of arrhythmias in guinea pig with iv administration of aconitine hydrochloride; assay type: functional; conditions: read-out: MED
In short: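 Guinea pigs (n = 6 per dose, parallel groups) received agent or saline iv (1 mL/kg) 10 min before a lethal aconitine hydrochloride challenge (34 μg/kg iv). Times to first PVC, sustained VT and VF (>15 s) were recorded and compared with concurrent controls by one-way ANOVA. MED taken from an ascending semilogarithmic dose escalation as the dose giving significant delay in arrhythmia onset.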

Sequence of Sodium channel protein type 5 subunit alpha (cardiac sodium channel) (P15389 whole entry): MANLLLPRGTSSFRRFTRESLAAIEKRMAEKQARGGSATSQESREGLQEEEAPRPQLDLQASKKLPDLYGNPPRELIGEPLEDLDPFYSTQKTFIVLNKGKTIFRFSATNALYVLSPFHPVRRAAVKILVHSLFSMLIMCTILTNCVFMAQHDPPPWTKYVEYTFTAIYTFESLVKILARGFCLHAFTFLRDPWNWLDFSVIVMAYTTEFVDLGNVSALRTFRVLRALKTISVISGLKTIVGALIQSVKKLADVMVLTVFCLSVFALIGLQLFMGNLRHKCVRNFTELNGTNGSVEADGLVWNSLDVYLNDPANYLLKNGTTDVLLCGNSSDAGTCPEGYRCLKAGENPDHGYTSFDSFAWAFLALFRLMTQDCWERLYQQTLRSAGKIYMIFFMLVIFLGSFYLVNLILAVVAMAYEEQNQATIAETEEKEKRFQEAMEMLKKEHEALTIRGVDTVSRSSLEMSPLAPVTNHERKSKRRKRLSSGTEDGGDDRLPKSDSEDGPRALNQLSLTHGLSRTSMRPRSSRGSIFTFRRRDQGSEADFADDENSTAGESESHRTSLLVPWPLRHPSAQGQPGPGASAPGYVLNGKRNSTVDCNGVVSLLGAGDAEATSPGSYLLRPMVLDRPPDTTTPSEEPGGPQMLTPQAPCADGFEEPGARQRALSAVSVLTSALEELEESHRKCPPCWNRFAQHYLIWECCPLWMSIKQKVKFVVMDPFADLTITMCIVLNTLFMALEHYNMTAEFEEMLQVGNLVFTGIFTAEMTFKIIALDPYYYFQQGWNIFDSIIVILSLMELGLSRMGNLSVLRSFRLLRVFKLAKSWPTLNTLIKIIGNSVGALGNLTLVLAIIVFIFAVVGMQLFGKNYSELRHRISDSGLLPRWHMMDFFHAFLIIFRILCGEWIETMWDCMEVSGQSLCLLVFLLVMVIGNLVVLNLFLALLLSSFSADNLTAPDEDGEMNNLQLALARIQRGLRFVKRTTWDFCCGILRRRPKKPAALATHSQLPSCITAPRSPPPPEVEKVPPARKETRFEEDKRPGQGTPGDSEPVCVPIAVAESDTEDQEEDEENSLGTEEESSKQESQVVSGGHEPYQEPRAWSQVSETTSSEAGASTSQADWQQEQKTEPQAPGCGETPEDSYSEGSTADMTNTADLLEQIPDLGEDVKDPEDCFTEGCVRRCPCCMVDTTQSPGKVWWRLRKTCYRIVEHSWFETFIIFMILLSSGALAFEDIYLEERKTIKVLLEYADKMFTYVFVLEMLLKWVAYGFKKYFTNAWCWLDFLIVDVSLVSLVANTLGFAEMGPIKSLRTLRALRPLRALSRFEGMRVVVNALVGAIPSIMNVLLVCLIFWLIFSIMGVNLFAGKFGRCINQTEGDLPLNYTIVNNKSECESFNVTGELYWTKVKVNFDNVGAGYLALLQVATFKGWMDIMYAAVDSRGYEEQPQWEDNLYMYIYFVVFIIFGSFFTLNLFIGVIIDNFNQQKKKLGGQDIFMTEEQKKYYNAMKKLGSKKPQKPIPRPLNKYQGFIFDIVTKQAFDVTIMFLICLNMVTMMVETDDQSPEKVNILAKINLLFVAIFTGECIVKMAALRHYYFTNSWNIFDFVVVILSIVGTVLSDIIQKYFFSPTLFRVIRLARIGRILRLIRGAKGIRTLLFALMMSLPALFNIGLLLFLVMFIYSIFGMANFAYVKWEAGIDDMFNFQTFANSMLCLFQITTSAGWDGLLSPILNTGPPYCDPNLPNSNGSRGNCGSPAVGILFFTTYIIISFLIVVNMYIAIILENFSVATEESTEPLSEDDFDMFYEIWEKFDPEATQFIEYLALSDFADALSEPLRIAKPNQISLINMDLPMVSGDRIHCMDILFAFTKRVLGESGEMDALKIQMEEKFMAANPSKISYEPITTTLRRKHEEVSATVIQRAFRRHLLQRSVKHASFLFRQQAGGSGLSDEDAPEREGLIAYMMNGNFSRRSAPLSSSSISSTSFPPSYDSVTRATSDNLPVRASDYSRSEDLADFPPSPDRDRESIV

SMILES | ED20 (Cavia porcellus [1]) [mg/kg] | dP/dt20 (Cavia porcellus [2]) [mg/kg] | inhibition at 10 µM [3] [%] | minimal effective dose (Canis familiaris) [mg/kg] | minimal effective dose (Cavia porcellus [4]) [mg/kg]
CN1Cc2ccccc2C(c2ccccc2)N=C1CCC1CCCCC1.Cl (centres undefined) | 0.1 | 0.66 | 98 |  | 
CN1Cc2ccccc2C(c2ccccc2)N=C1CCCc1ccccc1.Cl (centres undefined) | 0.2 | 0.12 | 100 |  | 
CCC1=NC(c2ccccc2)c2ccccc2CN1.Cl (centres undefined) | 1.1 | 0.2 | 84 |  | 
CCN(CC)CC1=NC(C)(c2ccccc2)c2ccccc2CN1C.Cl (centres undefined) | > 20 | 0.01 | 90 |  | 
CN1Cc2ccccc2C(c2ccccc2)N=C1CN1CCCCC1.O=C(O)/C=C/C(=O)O (centres undefined) | 0.4 | 0.002 | 94 |  | 
CCC1=NC(c2ccccc2)c2ccccc2CN1Cc1ccccc1.Cl (centres undefined) | 1 | 0.2 | 98 |  | 
COc1ccc(C(=O)Nc2ccccc2CCC2CCCCN2C)cc1 (centres undefined) [ENCAINIDE] | 0.7 | 0.003 | 55 |  | 
CN1Cc2ccccc2C(c2ccccc2)N=C1c1ccccc1 (centres undefined) | 0.3 | 1.1 | 85 |  | 
CCN(CC)CCNC1=NC(c2ccccc2)c2ccccc2CN1C.O=C(O)/C=C/C(=O)O (centres undefined) | 0.7 | 0.9 | 98 |  | 
CCC1=NC(c2ccccc2)c2ccccc2CN1C(C)C.Cl (centres undefined) | 0.2 | 0.15 | 87 |  | 
CN1Cc2ccccc2C(c2ccccc2)N=C1COc1ccc(Cl)cc1 (centres undefined) | 0.2 | 0.17 | 100 |  | 
CCN(CC)CC(=O)Nc1c(C)cccc1C [LIDOCAINE] | 8 | 4.3 | 10 |  | 
CN1Cc2ccccc2C(C)(c2ccccc2)N=C1CCc1ccccc1 (centres undefined) | 0.34 | 0.9 | 97 |  | 
CCCCC1=NC(c2ccccc2)c2ccccc2CN1C.Cl (centres undefined) | 0.1 | 0.1 | 83 |  | 
CCCCCCCCC1=NC(c2ccccc2)c2ccccc2CN1C.Cl (centres undefined) | 0.2 | 0.1 | 81 |  | 
CN(C)CC1=NC(C)(c2ccccc2)c2ccccc2CN1C (centres undefined) | 0.8 | 0.02 | 57 |  | 
CCC1=N[C@@H](c2ccccc2)c2ccccc2CN1C.Cl | 7.1 | 0.09 | 45 | > 10 | 3
CCC1=NC(CC)(c2ccccc2)c2ccccc2CN1C (centres undefined) | 0.2 | 0.1 | 78 |  | 
CN1Cc2ccccc2C(C)(c2ccccc2)N=C1CC(O)c1ccccc1 (centres undefined) | 0.1 | 0.1 | 92 | 10 | < 3
CCC1=NC(Cc2ccccc2)c2ccccc2CN1C (centres undefined) | 0.2 | 0.2 | 84 |  | 
CN1Cc2ccccc2C(c2ccccc2)N=C1N1CCOCC1.Cl (centres undefined) | 0.6 | 0.4 | 49 |  | 
COc1ccc(OCC2=NC(c3ccccc3)c3ccccc3CN2C)cc1.Cl (centres undefined) | 0.1 | 0.48 | 98 |  | 
CCOC(=O)CC1=NC(C)(c2ccccc2)c2ccccc2CN1C (centres undefined) | 0.3 | 0.007 | 79 |  | 
CC(C)NCC(O)c1ccc(NS(C)(=O)=O)cc1 (centres undefined) [SOTALOL] | 1.3 | 1.9 | 0 |  | 
CN1C=NC(c2ccccc2)c2ccccc2C1 (centres undefined) | 1.4 | 0.9 | 68 |  | 
CN1Cc2ccccc2C(c2ccccc2)N=C1COc1ccccc1.Cl (centres undefined) | 0.3 |  | 98 |  | 
CC1=NC(c2ccccc2)c2ccccc2CN1C (centres undefined) | 1.2 | 0.9 | 52 |  | 

Reference: ChEMBL document CHEMBL1126878, “4,5-Dihydro-1-phenyl-1H-2,4-benzodiazepines: novel antiarrhythmic agents” (J Med Chem, 1993)
